In ChEMBL document CHEMBL3779858, “Design, synthesis and Structure-activity relationship studies of new thiazole-based free fatty acid receptor 1 agonists for the treatment of type 2 diabetes” (Eur J Med Chem, 2016):
Calls of active or inactive are those of the source. No cut-off for these calls is given here.

molecular target: T1, Free fatty acid receptor 1 (Homo sapiens, UniProt O14842); assay: Agonist activity at human FFA1 receptor expressed in CHO cells assessed as Ca2+ influx at 100 nM by FLIPR assay; type: functional, cell-based; settings: not given
In short: (§1)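 Human FFA1 stably expressed in CHO cells, seeded at 15K/well and grown 16 h at 37 °C, 5% CO2. Cells loaded 1 h at 37 °C with Fluo 4-AM (2.5 µg/mL), 2.5 mmol/L probenecid and 0.1% fatty acid-free BSA. Single screening concentration as listed. Ca2+ flux read on FLIPR Tetra and expressed as % of the 10 µM γ-linolenic acid response after vehicle subtraction. Mean of three independent experiments.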

T1 sequence (O14842 whole entry): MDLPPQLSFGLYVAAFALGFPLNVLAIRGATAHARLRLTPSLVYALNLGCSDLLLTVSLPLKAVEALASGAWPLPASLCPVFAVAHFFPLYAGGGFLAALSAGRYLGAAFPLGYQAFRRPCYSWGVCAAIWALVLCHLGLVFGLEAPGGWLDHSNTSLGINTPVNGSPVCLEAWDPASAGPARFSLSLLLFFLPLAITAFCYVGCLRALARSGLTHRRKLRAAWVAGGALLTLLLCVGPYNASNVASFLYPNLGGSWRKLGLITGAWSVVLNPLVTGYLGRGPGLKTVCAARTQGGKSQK

Row | Activity | SMILES
1 | 14.8% | Cc1nc(-c2cc3ccccc3o2)sc1COc1ccc2c(c1)OCC2CC(=O)O (stereo not given)
2 | 8.53% | Cc1nc(-c2cccc3ccccc23)sc1COc1ccc2c(c1)OCC2CC(=O)O (stereo not given)
3 | 35.7% | Cc1nc(-c2cccc(C(F)(F)F)c2)sc1COc1ccc2c(c1)OCC2CC(=O)O (stereo not given)
4 | 2.34% | O=C(O)CC1COc2cc(OCc3ncc(-c4ccccc4)o3)ccc21 (stereo not given)
5 | 10.7% | Cc1ccccc1-c1nc(C)c(COc2ccc3c(c2)OCC3CC(=O)O)s1 (stereo not given)
6 | 54.8% | Cc1nc(-c2ccccc2)sc1COc1ccc2c(c1)OCC2CC(=O)O (stereo not given)
7 | 7.47% | COc1cc(-c2nc(C)c(COc3ccc4c(c3)OCC4CC(=O)O)s2)cc(OC)c1OC (stereo not given)
8 | 8.34% | Cc1nc(-c2ccc(Cl)s2)sc1COc1ccc2c(c1)OCC2CC(=O)O (stereo not given)
9 | 7.15% | Cc1nc(-c2ccccc2)oc1COc1ccc2c(c1)OCC2CC(=O)O (stereo not given)
10 | 5.26% | O=C(O)CC1COc2cc(OCc3ncc(-c4ccccc4)s3)ccc21 (stereo not given)
11 | 12.4% | Cc1nc(-c2ccccc2Cl)sc1COc1ccc2c(c1)OCC2CC(=O)O (stereo not given)
12 | 35.1% | Cc1nc(-c2cccs2)sc1COc1ccc2c(c1)OCC2CC(=O)O (stereo not given)
13 | 25.8% | Cc1nc(-c2ccccc2F)sc1COc1ccc2c(c1)OCC2CC(=O)O (stereo not given)
14 | 0.84% | O=C(O)CC1COc2cc(OCc3cc(-c4ccccc4)on3)ccc21 (stereo not given)
15 | 3.36% | O=C(O)CC1COc2cc(OCc3nnc(-c4ccccc4)s3)ccc21 (stereo not given)
16 | 0.16% | O=C(O)CC1COc2cc(OCc3nc(-c4ccccc4)cs3)ccc21 (stereo not given)

tested on: Mus musculus; assay: Antidiabetic activity in overnight fasted ICR mouse assessed as decrease in blood glucose level at […], po administered 30 mins prior to glucose challenge measured after 15 to 120 mins by OGTT method; type: functional, organism-based; settings: 38 umol/kg
In short: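 Male ICR mice, 10 weeks old, 18-22 g, fasted overnight (12 h), n = 6 per group. Single oral dose in 0.5% CMC-Na vehicle (10 mL/kg), […] for the reference compound (20 mg/kg) and for the test compounds. Oral glucose load (30%, 3 g/kg) given 30 min later. Tail blood glucose measured by test strip at -30, 0, 15, 30, 45, 60 and 120 min. AUC0-2h also derived. Mean ± SEM.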

Row | SMILES | Activity
17 | Cc1nc(-c2ccccc2)sc1COc1ccc2c(c1)OCC2CC(=O)O (stereo not given) | Active

molecular target: T1, Free fatty acid receptor 1; assay: Agonist activity at human FFA1 receptor expressed in CHO cells assessed as Ca2+ influx at 300 nM by FLIPR assay; type: functional, cell-based; settings: not given; in short: as §1

Row | Activity | SMILES
18 | 10.2% | O=C(O)CC1COc2cc(OCc3ncc(-c4ccccc4)o3)ccc21 (stereo not given)
19 | 67.4% | Cc1nc(-c2ccccc2)sc1COc1ccc2c(c1)OCC2CC(=O)O (stereo not given)
20 | 0.89% | O=C(O)CC1COc2cc(OCc3cn(-c4ccccc4)nn3)ccc21 (stereo not given)
21 | 21.2% | Cc1nc(-c2ccccc2)oc1COc1ccc2c(c1)OCC2CC(=O)O (stereo not given)
22 | 19.8% | O=C(O)CC1COc2cc(OCc3ncc(-c4ccccc4)s3)ccc21 (stereo not given)
23 | 1.67% | O=C(O)CC1COc2cc(OCc3cc(-c4ccccc4)on3)ccc21 (stereo not given)
24 | 13.7% | O=C(O)CC1COc2cc(OCc3nnc(-c4ccccc4)s3)ccc21 (stereo not given)
25 | 0.23% | O=C(O)CC1COc2cc(OCc3nc(-c4ccccc4)cs3)ccc21 (stereo not given)
